Measured values published in ChEMBL document CHEMBL4321860, “Disrupting the Conserved Salt Bridge in the Trimerization of Influenza A Nucleoprotein” (J Med Chem, 2020).
Active and inactive are the calls of the source. The calls are words filed in the database; no cut-off is given here.

Key:
[1] = Inhibition of nucleoprotein trimerization in recombinant Influenza A virus A/WSN/1933 (H1N1) infected in MDCK cells assessed as reduction in reduction in E339(carboxyl group)-R416(guanidino group) interaction by measuring virus-induced cytopathic effect after 48 hrs by CellTiter 96 AQueous non-radioactive cell proliferation assay; type: cell-based
Procedure, shortened: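 CPE protection assay. Virus at 100 TCID₅₀ is mixed 1:1 with compound at varied concentrations and added to MDCK cells (1 × 10⁵ cells/mL). After 48 h at 37 °C/5% CO₂, CPE is read with CellTiter 96 AQueous reagent. EC₅₀, the concentration giving 50% protection from CPE, is obtained by fitting percent CPE against concentration.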

[2] = Cytotoxicity against dog MDCK cells after 48 hrs by CellTiter 96 AQueous non-radioactive cell proliferation assay; type: cell-based, Canis lupus familiaris
Procedure, shortened: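 MDCK cells, grown in DMEM with 10% FBS and penicillin−streptomycin at 37 °C/5% CO₂, seeded at 1 × 10⁵ cells/mL and exposed to varied compound concentrations without virus. Incubated 48 h at 37 °C under 5% CO₂, then read with CellTiter 96 AQueous (MTS) reagent. CC₅₀ is the 50% cytotoxic concentration from the curve fit.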

[3] = Aqueous solubility of compound; type: physicochemical; conditions: buffer
Influenza A virus [4] = experiment: Antiviral activity against Influenza A virus A/WSN/1933 (H1N1) infected in BALB/c mouse assessed as increase in animal body weight at 20 mg/kg/day, ip administered for 5 days and measured after 10 days post infection; type: functional, organism-based
Procedure, shortened: (§1)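 Female BALB/c mice (18−20 g), quarantined 48−72 h, anesthetized i.p. (zoletil or ketamine/xylazine). Drug in PBS with 40% PEG 400 given i.p. twice daily for 5 days. Intranasal virus challenge (25 μL, 2X mouse LD₅₀) 4 h after first dose. Vehicle-only controls on the same schedule; 10 mice/group. Survival and body weight recorded daily for 14 days.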

Influenza A virus [5] = experiment: Antiviral activity against Influenza A virus A/WSN/1933 (H1N1) infected in BALB/c mouse assessed as animal survival rate at 20 mg/kg/day, ip administered for 5 days and measured after 14 days relative to control; type: functional; procedure, shortened: as §1

SMILES | EC50 [1] | CC50 at 48 h [2] | solubility [3] | Activity (Influenza A virus [4]) | Activity (Influenza A virus [5])
O=C(NCCCN1CCOCC1)c1csc(Nc2ccc(Cl)c(F)c2)n1 | 3.2 µM | 45 µM | – | – | –
CCOCCCNC(=O)c1csc(Nc2cc(F)c(Cl)c(F)c2)n1 [listing 1 of 2 here] | 0.12 µM | > 100 µM | Insoluble | – | –
Cc1cc(Nc2nc(C(=O)NCCCOC(C)C)cs2)cc(C)c1Cl | 1.3 µM | > 100 µM | – | – | –
CC(C)OCCCNC(=O)c1csc(Nc2cc(Cl)c(Cl)c(Cl)c2)n1 | 0.6 µM | > 100 µM | – | – | –
Cc1cc(Nc2nc(C(=O)NCCCN3CCOCC3)cs2)cc(C)c1Cl | 3.1 µM | 45.7 µM | – | – | –
CCOCCCNC(=O)c1csc(Nc2ccc(Cl)cc2)n1 | 1.3 µM | > 100 µM | – | – | –
CC(C)OCCCNC(=O)c1csc(Nc2ccc(Cl)cc2)n1 | 1.2 µM | > 100 µM | – | – | –
CCOCCCNC(=O)c1csc(Nc2ccc(Cl)c(C)c2)n1 | 1 µM | 52 µM | – | – | –
CC(C)OCCCNC(=O)c1csc(Nc2cc(F)c(Cl)c(F)c2)n1 [listing 1 of 2 here] | – | – | – | Active | –
CCOCCCNC(=O)c1csc(Nc2ccc(Cl)c(F)c2)n1 | 0.6 µM | > 100 µM | – | – | –
O=C(NCCCN1CCOCC1)c1csc(Nc2ccc(Cl)c(Cl)c2)n1 | 2.7 µM | 35.6 µM | – | – | –
CCOCCCNC(=O)c1csc(Nc2ccc(Cl)c(Cl)c2)n1 | 0.2 µM | > 100 µM | – | – | –
CC(C)OCCCNC(=O)c1csc(Nc2ccc(Cl)c(F)c2)n1 | 0.5 µM | > 100 µM | – | – | –
Cc1cc(Nc2nc(C(=O)NCCCOC(C)C)cs2)ccc1Cl | 1.2 µM | > 100 µM | – | – | –
CCOCCCNC(=O)c1csc(Nc2cc(C)c(Cl)c(C)c2)n1 | 2.3 µM | > 100 µM | – | – | –
O=C(NCCCN1CCOCC1)c1csc(Nc2cc(F)c(Cl)c(F)c2)n1 | 0.8 µM | 52 µM | – | – | –
Cc1cc(Nc2nc(C(=O)NCCCN3CCOCC3)cs2)ccc1Cl | 3.7 µM | 47 µM | – | – | –
CC(C)OCCCNC(=O)c1csc(Nc2cc(F)c(Cl)c(F)c2)n1.O=S(=O)(O)O.O=S(=O)(O)O | – | – | – | – | 30%
CCOCCCNC(=O)c1csc(Nc2cc(F)c(Cl)c(F)c2)n1.CS(=O)(=O)O.CS(=O)(=O)O | – | – | – | – | 70%
CCOCCCNC(=O)c1csc(Nc2cc(F)c(Cl)c(F)c2)n1 [listing 2 of 2 here] | – | – | – | Active | –
CC(C)OCCCNC(=O)c1csc(Nc2cc(F)c(Cl)c(F)c2)n1 [listing 2 of 2 here] | 0.11 µM | > 100 µM | Insoluble | – | –
CC(C)OCCCNC(=O)c1csc(Nc2ccc(Cl)c(Cl)c2)n1 | 0.7 µM | 100 µM | – | – | –
O=C(NCCCN1CCOCC1)c1csc(Nc2cc(Cl)c(Cl)c(Cl)c2)n1 | 1.5 µM | 41 µM | – | – | –
CCOCCCNC(=O)c1csc(Nc2cc(Cl)c(Cl)c(Cl)c2)n1 | 0.4 µM | > 100 µM | – | – | –
O=C(NCCCN1CCOCC1)c1csc(Nc2ccc(Cl)cc2)n1 | 3.1 µM | > 100 µM | – | – | –
